# Experimental data as given in ChEMBL document CHEMBL4028872, “Structure-Activity Relationship, Pharmacological Characterization, and Molecular Modeling of Noncompetitive Inhibitors of the Betaine/γ-Aminobutyric Acid Transporter 1 (BGT1)” (J Med Chem, 2017).
# Legend:
# Assay type in all cases: cell-based
# [1] = biological target: T1, Sodium- and chloride-dependent GABA transporter 2 (Homo sapiens, UniProt Q9NSD5); test: Inhibition of human GAT2 expresses in tsA201 cells assessed as reduction in [3H]GABA uptake after 3 mins by scintillation counting method
# T1 sequence (Q9NSD5 whole entry): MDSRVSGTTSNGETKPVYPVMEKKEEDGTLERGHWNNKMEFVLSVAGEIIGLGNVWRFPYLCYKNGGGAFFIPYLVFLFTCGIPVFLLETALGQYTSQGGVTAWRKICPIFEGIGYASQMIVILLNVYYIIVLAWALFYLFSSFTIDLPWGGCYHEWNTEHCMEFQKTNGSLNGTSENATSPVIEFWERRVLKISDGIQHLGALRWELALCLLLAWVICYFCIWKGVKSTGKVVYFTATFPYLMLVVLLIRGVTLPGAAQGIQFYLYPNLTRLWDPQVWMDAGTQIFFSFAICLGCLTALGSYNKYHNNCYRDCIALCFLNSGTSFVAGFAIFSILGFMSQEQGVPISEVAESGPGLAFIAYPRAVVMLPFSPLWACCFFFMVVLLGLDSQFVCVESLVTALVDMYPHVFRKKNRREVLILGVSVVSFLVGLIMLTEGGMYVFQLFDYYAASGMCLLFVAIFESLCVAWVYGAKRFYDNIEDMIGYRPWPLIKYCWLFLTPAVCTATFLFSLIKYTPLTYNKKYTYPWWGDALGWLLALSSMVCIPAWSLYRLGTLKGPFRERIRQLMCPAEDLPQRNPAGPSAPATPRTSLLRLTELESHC
# Method in brief: (§1)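 Wild-type human GAT transiently expressed in tsA201 cells via pcDNA5/FRT and PolyFect. Uptake of 30 nM [3H]GABA was run for 3 min at 37 °C in HBSS/20 mM HEPES with 1 mM CaCl2 and 1 mM MgCl2, pH 7.4, across a range of test concentrations. Ice-cold washes were followed by scintillation counting. IC50 was obtained by sigmoidal variable-slope fitting, reported as mean pIC50 ± S.E.M.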
# [2] = biological target: T2, Sodium- and chloride-dependent GABA transporter 3 (Homo sapiens, UniProt P48066); test: Inhibition of human GAT3 expresses in tsA201 cells assessed as reduction in [3H]GABA uptake after 3 mins by scintillation counting method; method in brief: as §1
# T2 sequence (P48066 whole entry): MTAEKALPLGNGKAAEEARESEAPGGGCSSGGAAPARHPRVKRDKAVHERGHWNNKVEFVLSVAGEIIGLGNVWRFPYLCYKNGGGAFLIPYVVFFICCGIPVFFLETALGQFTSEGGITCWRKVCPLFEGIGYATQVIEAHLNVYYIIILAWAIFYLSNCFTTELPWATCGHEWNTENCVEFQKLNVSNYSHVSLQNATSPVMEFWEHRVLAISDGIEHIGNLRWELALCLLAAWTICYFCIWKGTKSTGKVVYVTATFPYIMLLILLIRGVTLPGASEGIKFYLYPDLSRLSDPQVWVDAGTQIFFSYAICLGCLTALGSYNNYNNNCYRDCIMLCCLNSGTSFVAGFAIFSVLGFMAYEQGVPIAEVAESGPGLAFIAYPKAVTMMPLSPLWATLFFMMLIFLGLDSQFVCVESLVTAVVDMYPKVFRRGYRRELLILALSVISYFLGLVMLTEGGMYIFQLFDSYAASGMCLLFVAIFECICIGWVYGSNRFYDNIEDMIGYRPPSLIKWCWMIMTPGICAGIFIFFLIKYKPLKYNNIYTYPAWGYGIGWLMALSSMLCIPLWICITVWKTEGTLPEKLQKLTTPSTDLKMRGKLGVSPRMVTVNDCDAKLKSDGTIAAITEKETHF
# [3] = biological target: T3, Sodium- and chloride-dependent betaine transporter (Homo sapiens, UniProt P48065); test: Inhibition of human BGT1 expresses in tsA201 cells assessed as reduction in [3H]GABA uptake after 3 mins by scintillation counting method
# T3 sequence (P48065 whole entry): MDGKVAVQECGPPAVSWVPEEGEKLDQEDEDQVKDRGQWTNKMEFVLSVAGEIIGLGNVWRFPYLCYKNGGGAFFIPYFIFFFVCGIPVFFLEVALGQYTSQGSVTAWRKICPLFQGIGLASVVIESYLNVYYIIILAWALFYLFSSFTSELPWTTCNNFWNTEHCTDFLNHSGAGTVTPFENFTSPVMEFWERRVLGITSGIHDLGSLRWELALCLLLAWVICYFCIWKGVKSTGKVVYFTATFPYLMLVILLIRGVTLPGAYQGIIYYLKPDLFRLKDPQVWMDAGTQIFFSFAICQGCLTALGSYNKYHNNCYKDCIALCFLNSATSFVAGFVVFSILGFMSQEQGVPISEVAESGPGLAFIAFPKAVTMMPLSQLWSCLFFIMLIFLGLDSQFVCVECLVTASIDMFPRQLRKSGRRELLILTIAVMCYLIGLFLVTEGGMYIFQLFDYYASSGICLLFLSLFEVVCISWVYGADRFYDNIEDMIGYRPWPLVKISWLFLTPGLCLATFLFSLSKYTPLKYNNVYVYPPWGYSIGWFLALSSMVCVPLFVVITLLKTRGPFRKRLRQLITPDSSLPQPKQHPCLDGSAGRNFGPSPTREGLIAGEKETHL
# Method in brief: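 tsA201 cells transiently transfected with wild-type or mutant human BGT1 (PolyFect) were plated about 24 h before assay. Three ice-cold washes followed, then scintillation counting.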
# [4] = biological target: Sodium- and chloride-dependent GABA transporter 1 (Homo sapiens, UniProt P30531)
# Chain of Sodium- and chloride-dependent GABA transporter 1 (P30531 whole entry): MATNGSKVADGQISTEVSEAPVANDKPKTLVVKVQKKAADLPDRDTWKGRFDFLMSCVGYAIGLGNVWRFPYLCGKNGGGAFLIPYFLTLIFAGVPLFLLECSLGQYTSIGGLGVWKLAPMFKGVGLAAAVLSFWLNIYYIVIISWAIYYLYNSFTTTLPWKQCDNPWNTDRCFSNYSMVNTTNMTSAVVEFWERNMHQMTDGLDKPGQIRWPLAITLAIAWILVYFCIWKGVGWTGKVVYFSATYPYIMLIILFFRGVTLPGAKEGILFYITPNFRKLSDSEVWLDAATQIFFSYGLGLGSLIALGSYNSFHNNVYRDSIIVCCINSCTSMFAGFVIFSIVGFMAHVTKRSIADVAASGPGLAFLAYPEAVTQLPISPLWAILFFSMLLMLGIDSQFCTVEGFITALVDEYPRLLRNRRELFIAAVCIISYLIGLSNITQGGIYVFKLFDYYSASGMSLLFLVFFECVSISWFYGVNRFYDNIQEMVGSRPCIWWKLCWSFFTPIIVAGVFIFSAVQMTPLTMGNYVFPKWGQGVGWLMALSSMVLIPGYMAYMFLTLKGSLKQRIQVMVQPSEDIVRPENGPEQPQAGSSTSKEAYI
IC50 [1] [µM],IC50 [2] [µM],IC50 [3] [µM],IC50 [4] [µM],Compound,IC50 ([1]; read-out: IC50) [µM],IC50 ([2]; read-out: IC50) [µM],IC50 ([3]; read-out: IC50) [µM],IC50 ([4]; read-out: IC50) [µM]
–,–,–,–,CCOc1ccccc1C(=O)NC1CCN(Cc2ccccc2)CC1,> 500,> 500,180,> 500
–,–,–,–,O=C(NC1CCN(Cc2ccccc2)CC1)c1ccc(F)cc1,> 300,> 300,100,> 300
–,–,–,–,O=C(NC1CCN(Cc2ccc3ccccc3n2)CC1)c1ccc(Cl)cc1Cl,> 50,> 50,> 50,> 50
–,–,–,–,O=C(NC1CCN(Cc2cccnc2)CC1)c1ccc(Cl)cc1Cl,> 1000,> 1000,> 1000,> 1000
–,–,–,–,C#CCN1CCC(NC(=O)c2ccc(Cl)cc2Cl)CC1,> 1000,> 1000,> 1000,> 1000
–,–,–,–,O=C(NC1CCN(Cc2ccccc2)CC1)c1cccc(C(F)(F)F)c1,> 500,> 500,170,> 500
23,> 100,15,> 100,O=C(NC1CCN(Cc2ccccc2)CC1)c1ccc2ccccc2c1,–,–,–,–
–,–,–,–,O=C(NC1CCNCC1)c1ccc(Cl)cc1Cl,> 1000,> 1000,> 1000,> 1000
–,–,–,–,O=C(NC1CCN(Cc2ccc([N+](=O)[O-])cc2)CC1)c1ccc(Cl)cc1Cl,> 100,> 100,> 100,> 100
–,–,–,–,O=C(NC1CCN(Cc2ccccn2)CC1)c1ccc(Cl)cc1Cl,> 1000,> 1000,> 1000,> 1000
–,–,–,–,CN1CCC(NC(=O)c2ccc(Cl)cc2Cl)CC1,> 1000,> 1000,> 1000,> 1000
–,–,–,–,COc1cccc(C(=O)NC2CCN(Cc3ccccc3)CC2)c1OC,> 500,> 500,91,> 500
–,–,–,–,CCCN1CCC(NC(=O)c2ccc(Cl)cc2Cl)CC1,> 1000,> 1000,> 1000,> 1000
–,–,–,–,CC(C)C(=O)NC1CCN(Cc2ccccc2)CC1,> 1000,> 1000,> 1000,> 1000
–,–,–,–,O=C(NC1CCN(Cc2ccncc2)CC1)c1ccc(Cl)cc1Cl,> 1000,> 1000,> 1000,> 1000
